ChEMBL document CHEMBL4765236, “Insights into the Antimicrobial Activity and Cytotoxicity of Engineered α-Helical Peptide Amphiphiles” (J Med Chem, 2016)
The source made the active and inactive calls. The calls are words filed in the database; no cut-off is given here.

Tests used:
Escherichia coli [1] = experiment: Antibacterial activity against Escherichia coli ATCC 35150 assessed as bacterial growth inhibition incubated for 18 to 24 hrs by microtiter broth dilution method; format: functional; settings: time 18-24 hrs
Procedure, shortened: (§1)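 Log-phase cells (grown overnight at 37 °C, subcultured in MHB) diluted to 10^5 CFU/mL in MHB and mixed 1:1 with serial peptide dilutions prepared in 0.01% acetic acid/0.2% BSA. Incubated 37 °C for 18-24 h. MIC is the lowest concentration giving no growth by OD492. Reported as the average of 3-5 independent experiments.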

Salmonella paratyphi = experiment: Antibacterial activity against Salmonella paratyphi C CICC 21512 assessed as bacterial growth inhibition incubated for 18 to 24 hrs by microtiter broth dilution method; format: functional; settings: Salmonella enterica, time 18-24 hrs
Procedure, shortened: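 Log-phase bacteria grown at 37 °C in MHB, diluted to 10^5 CFU/mL, mixed 1:1 with serial peptide dilutions (peptide diluted in 0.01% acetic acid, 0.2% BSA); 37 °C for 18-24 h. MIC read by OD492 as lowest concentration giving no growth; mean of 3-5 independent experiments.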

Salmonella enteritidis = experiment: Antibacterial activity against Salmonella enteritidis CICC 21527 assessed as bacterial growth inhibition incubated for 18 to 24 hrs by microtiter broth dilution method; format: functional, Salmonella enterica subsp. enterica serovar Enteritidis; settings: Salmonella enterica, time 18-24 hrs; procedure, shortened: as §1
Bacillus cereus = experiment: Antibacterial activity against Bacillus cereus CMCC 63301 assessed as bacterial growth inhibition incubated for 18 to 24 hrs by microtiter broth dilution method; format: functional; settings: time 18-24 hrs; procedure, shortened: as §1
Micrococcus luteus = experiment: Antibacterial activity against Micrococcus luteus CMCC 28001 assessed as bacterial growth inhibition incubated for 18 to 24 hrs by microtiter broth dilution method; format: functional; settings: time 18-24 hrs; procedure, shortened: as §1
Bacillus pumilus = experiment: Antibacterial activity against Bacillus pumilus CMCC 63202 assessed as bacterial growth inhibition incubated for 18 to 24 hrs by microtiter broth dilution method; format: functional; settings: time 18-24 hrs; procedure, shortened: as §1
Pseudomonas fluorescens = experiment: Antibacterial activity against Pseudomonas fluorescens CICC 21620 assessed as bacterial growth inhibition incubated for 18 to 24 hrs by microtiter broth dilution method; format: functional; settings: time 18-24 hrs; procedure, shortened: as §1
Candida albicans = experiment: Antifungal activity against Candida albicans ATCC 10231 assessed as fungal growth inhibition incubated for 18 to 24 hrs by microtiter broth dilution method; format: functional; settings: time 18-24 hrs; procedure, shortened: as §1
Erythrocyte [2] = experiment: Hemolytic activity against human red blood cells assessed as concentration required to cause 10% hemoglobin release measured after 1 hr by microplate reader analysis; format: ADME, cell-based
Procedure, shortened: (§2)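 Fresh heparinized human RBCs washed three times in 10 mM PBS pH 7.4 and resuspended to about 1% (v/v) (5.4 × 10^8 cells/mL). Mixed 1:1 with peptide in PBS for 1 h at 37 °C, then centrifuged. Supernatant hemoglobin read at A540. PBS set as 0% and 0.1% Triton X-100 as 100% hemolysis. MHC is the concentration causing 10% hemolysis.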

[3] = Therapeutic index, ratio of MHC10 for human RBC to geometric mean of peptide MIC for Staphylococcus aureus ATCC 29213; format: toxicity; settings: human red blood cells (RBC), pooled result: one value given for 9 cell lines, strains, targets or settings, read-out: TI
Procedure, shortened: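 Therapeutic index = MHC (peptide concentration giving 10% hemolysis of human RBCs, 1 h, 37 °C, A540) divided by geometric mean of MICs from broth microdilution (10^5 CFU/mL in MHB, 37 °C, 18-24 h, OD492).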

Escherichia coli [4] = experiment: Antibacterial activity against Escherichia coli O157:H7 CICC 21530 assessed as bacterial growth inhibition incubated for 18 to 24 hrs in presence of 150 mM NaCl by microtiter broth dilution method (reference value: 0.85 to > 71.5 uM); format: functional; settings: time 18-24 hrs
Escherichia coli [5] = experiment: Antibacterial activity against Escherichia coli O157:H7 CICC 21530 assessed as bacterial growth inhibition incubated for 18 to 24 hrs in presence of 4.5 mM KCl by microtiter broth dilution method (reference value: 0.85 to > 71.5 uM); format: functional; settings: time 18-24 hrs
Escherichia coli [6] = experiment: Antibacterial activity against Escherichia coli O157:H7 CICC 21530 assessed as bacterial growth inhibition incubated for 18 to 24 hrs in presence of 6 mM NH4Cl by microtiter broth dilution method (reference value: 0.85 to > 71.5 uM); format: functional; settings: time 18-24 hrs
Escherichia coli [7] = experiment: Antibacterial activity against Escherichia coli O157:H7 CICC 21530 assessed as bacterial growth inhibition incubated for 18 to 24 hrs in presence of 1 mM MgCl2 by microtiter broth dilution method (reference value: 0.85 to > 71.5 uM); format: functional; settings: time 18-24 hrs
Escherichia coli [8] = experiment: Antibacterial activity against Escherichia coli O157:H7 CICC 21530 assessed as bacterial growth inhibition incubated for 18 to 24 hrs in presence of 2 mM CaCl2 by microtiter broth dilution method (reference value: 0.85 to > 71.5 uM); format: functional; settings: time 18-24 hrs
HepG2 = experiment: Cytotoxicity against human HepG2 cells assessed as reduction in cell viability incubated for 24 hrs by MTT assay; format: functional, cell-based
Procedure, shortened: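 HepG2 survival measured by MTT assay over a peptide range of 0.25-64 µM.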

Staphylococcus aureus [9] = experiment: Antibacterial activity against Staphylococcus aureus ATCC 29213 assessed as bacterial growth inhibition incubated for 18 to 24 hrs in presence of 6 mM NH4Cl by microtiter broth dilution method (reference value: 0.43 to > 71.5 uM); format: functional; settings: time 18-24 hrs
Staphylococcus aureus [10] = experiment: Antibacterial activity against Staphylococcus aureus ATCC 29213 assessed as bacterial growth inhibition incubated for 18 to 24 hrs in presence of 2 mM CaCl2 by microtiter broth dilution method (reference value: 0.43 to > 71.5 uM); format: functional; settings: time 18-24 hrs
Staphylococcus aureus [11] = experiment: Antibacterial activity against Staphylococcus aureus ATCC 29213 assessed as bacterial growth inhibition incubated for 18 to 24 hrs in presence of […] by microtiter broth dilution method (reference value: 0.43 to > 71.5 uM); format: functional; settings: time 18-24 hrs
Staphylococcus aureus [12] = experiment: Bactericidal activity against Staphylococcus aureus ATCC 29213 assessed as bacterial killing at 1 times MIC by time kill assay; format: functional, organism-based; settings: time 1085.0 min, TDE = time-dependent effect
Procedure, shortened: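 Log-phase S. aureus 29213 exposed to peptide at 1 × MIC in 10 mM PBS pH 7.4 at 37 °C for 0-90 min. Aliquots taken at fixed intervals, diluted and plated on nutrient agar, and colonies counted after 18 h at 37 °C. Average of three independent assays.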

Erythrocyte [13] = experiment: Hemolytic activity against human red blood cells assessed as hemoglobin release at 64 uM measured after 1 hr by microplate reader analysis; format: ADME, cell-based; procedure, shortened: as §2
Cell membrane [14] = experiment: Induction of cell membrane disruption in Escherichia coli O157:H7 CICC 21530 assessed as propidium iodide-positive cells at 0.5 times MIC measured after 30 mins by flow cytometry analysis (reference value: 5.7 %); format: subcellular
Cell membrane [15] = experiment: Induction of cell membrane disruption in Escherichia coli O157:H7 CICC 21530 assessed as propidium iodide-positive cells at 2 times MIC measured after 30 mins by flow cytometry analysis (reference value: 5.7 %); format: subcellular
Escherichia coli [16] = experiment: Induction of morphological changes in Escherichia coli O157:H7 CICC 21530 assessed as membrane blebbing at 1 times MIC after 60 mins by SEM analysis; format: functional, organism-based
Escherichia coli [17] = experiment: Induction of morphological changes in Escherichia coli O157:H7 CICC 21530 assessed as membrane destruction at 1 times MIC after 60 mins by SEM analysis; format: functional, organism-based

Substance | MIC (Escherichia coli [1]) [µM] | MIC (Salmonella paratyphi) [µM] | MIC (Salmonella enteritidis) [µM] | MIC (Bacillus cereus) [µM] | MIC (Micrococcus luteus) [µM] | MIC (Bacillus pumilus) [µM] | MIC (Pseudomonas fluorescens) [µM] | MIC (Candida albicans) [µM] | MHC10 (Erythrocyte [2]) [µM] | selectivity ratio [3] | MIC (Escherichia coli [4]) [µM] | MIC (Escherichia coli [5]) [µM] | MIC (Escherichia coli [6]) [µM] | MIC (Escherichia coli [7]) [µM] | MIC (Escherichia coli [8]) [µM] | Activity (HepG2) | MIC (Staphylococcus aureus [9]) [µM] | MIC (Staphylococcus aureus [10]) [µM] | MIC (Staphylococcus aureus [11]) [µM] | Activity (Staphylococcus aureus [12]) | other results
H-WGRAFSRGVRRLARGGRG-NH2 | 31.8 | 15.9 | > 63.5 | > 63.5 | > 63.5 | > 63.5 | > 63.5 | > 63.5 | > 63.54 | 2.16 | 15.9 | 3.97 | 7.94 | 7.94 | 15.9 | Dose-dependent effect | > 63.5 | > 63.5 | > 63.5 | Tde | Activity (Erythrocyte [13]): Non-Toxic
H-WGRAFSAGVHRLANGGNG-NH2 | > 70.1 | > 70.1 | > 70.1 | > 70.1 | > 70.1 | > 70.1 | > 70.1 | > 70.1 | > 70.09 | 1.08 | > 70.1 | > 70.1 | > 70.1 | > 70.1 | > 70.1 | Dose-dependent effect | > 70.1 | > 70.1 | > 70.1 | Tde | Activity (Erythrocyte [13]): Non-Toxic
H-WGEAFSAGVHRLANGGNG-NH2 | > 71.2 | > 71.2 | > 71.2 | > 71.2 | > 71.2 | > 71.2 | > 71.2 | > 71.2 | > 71.15 | 1 | > 71.2 | > 71.2 | > 71.2 | > 71.2 | > 71.2 | Dose-dependent effect | > 71.2 | > 71.2 | > 71.2 | Tde | Activity (Cell membrane [14]): 14.3%; Activity (Cell membrane [15]): 27.7%; Activity (Escherichia coli [16]): Active; Activity (Erythrocyte [13]): Non-Toxic; Activity (Escherichia coli [17]): Active
H-WLRAFRRLVRRLARGLRR-NH2 | 1.7 | 0.43 | 6.81 | 0.85 | 0.43 | 0.85 | 0.43 | 3.4 | 27.22 | 59.1 | 3.4 | 0.85 | 0.85 | 0.85 | 3.4 | Dose-dependent effect | 0.43 | 0.43 | 55 | Tde | Activity (Cell membrane [14]): 78.9%; Activity (Cell membrane [15]): 98%; Activity (Escherichia coli [16]): Active; IC50 (HepG2; HepG2, 24 h): 32 µM; Activity (Erythrocyte [13]): Non-Toxic; Activity (Escherichia coli [17]): Active
H-WLRAFRRLVRRLARLLRR-NH2 | 26.6 | 6.65 | > 53.2 | 53.2 | 13.3 | 26.6 | 53.2 | 26.6 | 53.18 | 5.88 | > 53.2 | 1.66 | > 53.2 | > 53.2 | > 53.2 | Dose-dependent effect | 1.66 | 13.3 | > 53.2 | Tde | Activity (Erythrocyte [13]): Non-Toxic
H-WGRAFSAGVHRLARGGRG-NH2 | > 67 | > 67 | > 67 | > 67 | > 67 | > 67 | > 67 | > 67 | > 67.01 | 1.26 | > 67 | 4.19 | 8.35 | 67 | > 67 | Dose-dependent effect | > 67 | > 67 | > 67 | Tde | Activity (Erythrocyte [13]): Non-Toxic
H-WGRAFRRGVRRLARGGRR-NH2 | 29.3 | 7.33 | > 58.6 | 14.7 | 7.33 | > 58.6 | 29.3 | 29.3 | > 58.64 | 8 | 14.7 | 3.67 | 3.67 | 3.67 | 7.33 | Dose-dependent effect | 7.33 | 7.33 | > 58.6 | Tde | Activity (Erythrocyte [13]): Non-Toxic
H-WGRAFRRLVRRLARGLRR-NH2 | 13.9 | 3.49 | > 55.8 | 55.8 | 27.9 | 55.8 | 55.8 | 13.9 | > 55.78 | 11.8 | 13.9 | 3.49 | 3.49 | 6.97 | 13.9 | Dose-dependent effect | 1.74 | 3.49 | > 55.8 | Tde | Activity (Erythrocyte [13]): Non-Toxic
